# From ChEMBL document CHEMBL2375290, “Nonclassical antifolates, part 3: synthesis, biological evaluation and molecular modeling study of some new 2-heteroarylthio-quinazolin-4-ones” (Eur J Med Chem, 2013)
# pIC50: −log10 of the molar value.
# How the values were obtained:
# A498 = experiment: Cytotoxicity against human A498 cells at 10 uM after 48 hrs by coulter counter analysis; assay type: functional; conditions: A498, 48 h, read-out: GI
# CCRF-CEM = experiment: Cytotoxicity against human CCRF-CEM cells at 10 uM after 48 hrs by coulter counter analysis; assay type: functional; conditions: read-out: GI
# Bacillus subtilis [1] = experiment: Antimicrobial activity against Bacillus subtilis at 200 ug after 24 hrs by agar disc diffusion method; assay type: functional; conditions: read-out: DIZ
# Pseudomonas aeruginosa [2] = experiment: Antimicrobial activity against Pseudomonas aeruginosa at 200 ug after 24 hrs by agar disc diffusion method; assay type: functional; conditions: read-out: DIZ
# SR = experiment: Cytotoxicity against human SR cells at 10 uM after 48 hrs by coulter counter analysis; assay type: functional; conditions: read-out: GI
# CAKI-1 = experiment: Cytotoxicity against human Caki1 cells at 10 uM after 48 hrs by coulter counter analysis; assay type: functional; conditions: CAKI-1, 48 h, read-out: GI
# SN12C = experiment: Cytotoxicity against human SN12C cells at 10 uM after 48 hrs by coulter counter analysis; assay type: functional; conditions: read-out: GI
# LOX IMVI = experiment: Cytotoxicity against human LOXIMVI cells at 10 uM after 48 hrs by coulter counter analysis; assay type: functional; conditions: read-out: GI
# T47D = experiment: Cytotoxicity against human T47D cells at 10 uM after 48 hrs by coulter counter analysis; assay type: functional; conditions: read-out: GI
# HL-60(TB) = experiment: Cytotoxicity against human HL-60(TB) cells at 10 uM after 48 hrs by coulter counter analysis; assay type: functional; conditions: HL-60, 48 h, read-out: GI
# Staphylococcus aureus [3] = experiment: Antimicrobial activity against Staphylococcus aureus after 24 hrs by micro-dilution susceptibility method; assay type: functional
# How it was run: (§1)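 Broth microdilution in Müller-Hinton broth against S. aureus IFO 3060, B. subtilis IFO 3007, E. coli IFO 3301 and P. aeruginosa IFO 3448. These are the same standard strains used in the disc-diffusion primary screen. Compounds were solubilized in DMSO. MIC recorded as the minimal inhibitory concentration.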
# SNB-75 = experiment: Cytotoxicity against human SNB75 cells at 10 uM after 48 hrs by coulter counter analysis; assay type: functional; conditions: SNB-75, 48 h, read-out: GI
# Staphylococcus aureus [4] = experiment: Antimicrobial activity against Staphylococcus aureus at 200 ug after 24 hrs by agar disc diffusion method; assay type: functional; conditions: read-out: DIZ
# Dihydrofolate reductase = molecular target: T1, Dihydrofolate reductase (Bos taurus, UniProt P00376); experiment: Inhibition of bovine DHFR after 2 mins by spectrophotometry
# T1 sequence (P00376 whole entry): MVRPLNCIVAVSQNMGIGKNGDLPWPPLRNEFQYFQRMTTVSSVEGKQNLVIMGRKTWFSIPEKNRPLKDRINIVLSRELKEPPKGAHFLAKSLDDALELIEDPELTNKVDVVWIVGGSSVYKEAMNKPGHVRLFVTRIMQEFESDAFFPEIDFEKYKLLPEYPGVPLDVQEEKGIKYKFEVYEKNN
# OVCAR-4 = experiment: Cytotoxicity against human OVCAR4 cells at 10 uM after 48 hrs by coulter counter analysis; assay type: functional; conditions: OVCAR-4, 48 h, read-out: GI
# [5] = Cytotoxicity against human NCI-ADR-RES cells at 10 uM after 48 hrs by coulter counter analysis; assay type: functional; conditions: read-out: GI
# Escherichia coli [6] = experiment: Antimicrobial activity against Escherichia coli after 24 hrs by micro-dilution susceptibility method
# SK-MEL-5 = experiment: Cytotoxicity against human SK-MEL-5 cells at 10 uM after 48 hrs by coulter counter analysis; assay type: functional; conditions: SK-MEL-5, 48 h, read-out: GI
# [7] = Cytotoxicity against human EKVX cells at 10 uM after 48 hrs by coulter counter analysis; assay type: functional; conditions: read-out: GI
# MDA-MB-231 = experiment: Cytotoxicity against human MDA-MB-231 cells at 10 uM after 48 hrs by coulter counter analysis; assay type: functional; conditions: MDA-MB-231, 48 h, read-out: GI
# Malme-3M = experiment: Cytotoxicity against human MALME-3M cells at 10 uM after 48 hrs by coulter counter analysis; assay type: functional; conditions: read-out: GI
# UO-31 = experiment: Cytotoxicity against human UO31 cells at 10 uM after 48 hrs by coulter counter analysis; assay type: functional; conditions: UO-31, 48 h, read-out: GI
# RPMI-8226 = experiment: Cytotoxicity against human RPMI8226 cells at 10 uM after 48 hrs by coulter counter analysis; assay type: functional; conditions: RPMI-8226, 48 h, read-out: GI
# Hs-578T = experiment: Cytotoxicity against human Hs578T cells at 10 uM after 48 hrs by coulter counter analysis; assay type: functional; conditions: read-out: GI
# A549 = experiment: Cytotoxicity against human A549/ATCC cells at 10 uM after 48 hrs by coulter counter analysis; assay type: functional; conditions: A549, 48 h, read-out: GI
# Micrococcus luteus [8] = experiment: Antimicrobial activity against Micrococcus luteus at 200 ug after 24 hrs by agar disc diffusion method; assay type: functional; conditions: read-out: DIZ
# SF-295 = experiment: Cytotoxicity against human SF295 cells at 10 uM after 48 hrs by coulter counter analysis; assay type: functional; conditions: SF-295, 48 h, read-out: GI
# RXF 393 = experiment: Cytotoxicity against human RXF393 cells at 10 uM after 48 hrs by coulter counter analysis; assay type: functional; conditions: RXF 393, 48 h, read-out: GI
# Escherichia coli [9] = experiment: Antimicrobial activity against Escherichia coli at 200 ug after 24 hrs by agar disc diffusion method; assay type: functional; conditions: read-out: DIZ
# NCI-H522 = experiment: Cytotoxicity against human NCI-H522 cells at 10 uM after 48 hrs by coulter counter analysis; assay type: functional; conditions: NCI-H522, 48 h, read-out: GI
# MDA-MB-435 = experiment: Cytotoxicity against human MDA-MB-435 cells at 10 uM after 48 hrs by coulter counter analysis; assay type: functional; conditions: MDA-MB-435, 48 h, read-out: GI
# UACC-62 = experiment: Cytotoxicity against human UACC62 cells at 10 uM after 48 hrs by coulter counter analysis; assay type: functional; conditions: UACC-62, 48 h, read-out: GI
# MCF7 = experiment: Cytotoxicity against human MCF7 cells at 10 uM after 48 hrs by coulter counter analysis; assay type: functional; conditions: MCF7, 48 h, read-out: GI
# Bacillus subtilis [10] = experiment: Antimicrobial activity against Bacillus subtilis after 24 hrs by micro-dilution susceptibility method; assay type: functional; how it was run: as §1
# MOLT-4 = experiment: Cytotoxicity against human MOLT4 cells at 10 uM after 48 hrs by coulter counter analysis; assay type: functional; conditions: MOLT-4, 48 h, read-out: GI
# PC-3 = experiment: Cytotoxicity against human PC3 cells at 10 uM after 48 hrs by coulter counter analysis; assay type: functional; conditions: PC-3, 48 h, read-out: GI
# SNB-19 = experiment: Cytotoxicity against human SNB19 cells at 10 uM after 48 hrs by coulter counter analysis; assay type: functional; conditions: SNB-19, 48 h, read-out: GI
# NCI-H23 = experiment: Cytotoxicity against human NCI-H23 cells at 10 uM after 48 hrs by coulter counter analysis; assay type: functional; conditions: NCI-H23, 48 h, read-out: GI
# NCI-H226 = experiment: Cytotoxicity against human NCI-H226 cells at 10 uM after 48 hrs by coulter counter analysis; assay type: functional; conditions: NCI-H226, 48 h, read-out: GI
# IGROV-1 = experiment: Cytotoxicity against human IGROV1 cells at 10 uM after 48 hrs by coulter counter analysis; assay type: functional; conditions: IGROV-1, 48 h, read-out: GI
# Micrococcus luteus [11] = experiment: Antimicrobial activity against Micrococcus luteus at 100 ug after 24 hrs by agar disc diffusion method; assay type: functional
# How it was run: (§2)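 Agar disc diffusion on Müller-Hinton agar. Sterile 8 mm filter-paper discs were moistened with the compound in DMSO. Strains were B. subtilis IFO 3007 and M. luteus IFO 3232. Plates were incubated at 37 °C, and growth-inhibition zone diameters were measured in mm after 24 h. DMSO served as the solvent control.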
# Micrococcus luteus [12] = experiment: Antimicrobial activity against Micrococcus luteus after 24 hrs by micro-dilution susceptibility method; assay type: functional
# How it was run: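 MIC by broth microdilution in Müller-Hinton broth against M. luteus IFO 3232, the same strain used in the disc-diffusion primary screen.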
# Pseudomonas aeruginosa [13] = experiment: Antimicrobial activity against Pseudomonas aeruginosa after 24 hrs by micro-dilution susceptibility method; assay type: functional; how it was run: as §1
# Bacillus subtilis [14] = experiment: Antimicrobial activity against Bacillus subtilis at 100 ug after 24 hrs by agar disc diffusion method; assay type: functional; how it was run: as §2
compound,measurement,setting,value
COc1cc2nc(Sc3ncccc3C(=O)O)n(Cc3ccccc3)c(=O)c2cc1OC,inhibition of growth at 10 µM,A498,< 10%
same,inhibition of growth at 10 µM,CCRF-CEM,< 10%
same,zone of inhibition at 200 µg/disc,Bacillus subtilis [1],26 mm
same,zone of inhibition at 200 µg/disc,Pseudomonas aeruginosa [2],12 mm
same,inhibition of growth at 10 µM,SR,29.8%
same,inhibition of growth at 10 µM,CAKI-1,15.9%
same,inhibition of growth at 10 µM,SN12C,< 10%
same,inhibition of growth at 10 µM,LOX IMVI,< 10%
same,inhibition of growth at 10 µM,T47D,< 10%
same,inhibition of growth at 10 µM,HL-60(TB),13.2%
same,MIC,Staphylococcus aureus [3],4 µg/mL
same,inhibition of growth at 10 µM,SNB-75,< 10%
same,zone of inhibition at 200 µg/disc,Staphylococcus aureus [4],22 mm
same,pIC50,Dihydrofolate reductase,5.30
same,inhibition of growth at 10 µM,OVCAR-4,14.3%
same,inhibition of growth at 10 µM,[5],< 10%
same,MIC,Escherichia coli [6],4 µg/mL
same,inhibition of growth at 10 µM,SK-MEL-5,< 10%
same,inhibition of growth at 10 µM,[7],23.1%
same,inhibition of growth at 10 µM,MDA-MB-231,< 10%
same,inhibition of growth at 10 µM,Malme-3M,< 10%
same,inhibition of growth at 10 µM,UO-31,14.6%
same,inhibition of growth at 10 µM,RPMI-8226,12.5%
same,inhibition of growth at 10 µM,Hs-578T,< 10%
same,inhibition of growth at 10 µM,A549,< 10%
same,zone of inhibition at 200 µg/disc,Micrococcus luteus [8],15 mm
same,inhibition of growth at 10 µM,SF-295,< 10%
same,inhibition of growth at 10 µM,RXF 393,< 10%
same,zone of inhibition at 200 µg/disc,Escherichia coli [9],18 mm
same,inhibition of growth at 10 µM,NCI-H522,17.3%
same,inhibition of growth at 10 µM,MDA-MB-435,< 10%
same,inhibition of growth at 10 µM,UACC-62,11.6%
same,inhibition of growth at 10 µM,MCF7,13.5%
same,MIC,Bacillus subtilis [10],2 µg/mL
same,inhibition of growth at 10 µM,MOLT-4,13.8%
same,inhibition of growth at 10 µM,PC-3,< 10%
same,inhibition of growth at 10 µM,SNB-19,< 10%
same,inhibition of growth at 10 µM,NCI-H23,< 10%
same,inhibition of growth at 10 µM,NCI-H226,14%
same,inhibition of growth at 10 µM,IGROV-1,< 10%
GENTAMICIN,inhibition zone (IZ),Micrococcus luteus [11],18 mm
same,MIC,Micrococcus luteus [12],2 µg/mL
same,MIC,Pseudomonas aeruginosa [13],1 µg/mL
same,MIC,Staphylococcus aureus [3],2 µg/mL
same,inhibition zone (IZ),Bacillus subtilis [14],25 mm
same,MIC,Bacillus subtilis [10],2 µg/mL
COc1cc2nc(Sc3cnc(N)s3)n(-c3ccccc3)c(=O)c2cc1OC,inhibition of growth at 10 µM,A498,< 10%
same,inhibition of growth at 10 µM,CCRF-CEM,< 10%
same,zone of inhibition at 200 µg/disc,Bacillus subtilis [1],20 mm
same,zone of inhibition at 200 µg/disc,Pseudomonas aeruginosa [2],14 mm
same,inhibition of growth at 10 µM,SR,14.8%
same,MIC,Micrococcus luteus [12],4 µg/mL
same,inhibition of growth at 10 µM,CAKI-1,17.8%
same,inhibition of growth at 10 µM,SN12C,< 10%
same,inhibition of growth at 10 µM,LOX IMVI,< 10%
same,inhibition of growth at 10 µM,T47D,< 10%
same,inhibition of growth at 10 µM,HL-60(TB),< 10%
same,MIC,Staphylococcus aureus [3],8 µg/mL
same,inhibition of growth at 10 µM,SNB-75,< 10%
same,zone of inhibition at 200 µg/disc,Staphylococcus aureus [4],18 mm
same,pIC50,Dihydrofolate reductase,6.30
same,inhibition of growth at 10 µM,OVCAR-4,< 10%
same,inhibition of growth at 10 µM,[5],< 10%
same,MIC,Escherichia coli [6],4 µg/mL
same,inhibition of growth at 10 µM,SK-MEL-5,< 10%
same,inhibition of growth at 10 µM,[7],12.7%
same,inhibition of growth at 10 µM,MDA-MB-231,18.6%
same,inhibition of growth at 10 µM,Malme-3M,< 10%
same,inhibition of growth at 10 µM,UO-31,22.2%
same,inhibition of growth at 10 µM,RPMI-8226,12.5%
same,inhibition of growth at 10 µM,Hs-578T,< 10%
same,inhibition of growth at 10 µM,A549,< 10%
same,zone of inhibition at 200 µg/disc,Micrococcus luteus [8],16 mm
same,inhibition of growth at 10 µM,SF-295,< 10%
same,inhibition of growth at 10 µM,RXF 393,< 10%
same,zone of inhibition at 200 µg/disc,Escherichia coli [9],18 mm
same,inhibition of growth at 10 µM,NCI-H522,< 10%
same,inhibition of growth at 10 µM,MDA-MB-435,< 10%
same,inhibition of growth at 10 µM,UACC-62,< 10%
same,inhibition of growth at 10 µM,MCF7,< 10%
same,MIC,Bacillus subtilis [10],4 µg/mL
same,inhibition of growth at 10 µM,MOLT-4,< 10%
same,inhibition of growth at 10 µM,PC-3,12%
same,inhibition of growth at 10 µM,SNB-19,< 10%
same,inhibition of growth at 10 µM,NCI-H23,< 10%
same,inhibition of growth at 10 µM,NCI-H226,< 10%
same,inhibition of growth at 10 µM,IGROV-1,13%
